In ChEMBL document CHEMBL1944616, “Benzoxaborole antimalarial agents. Part 2: Discovery of fluoro-substituted 7-(2-carboxyethyl)-1,3-dihydro-1-hydroxy-2,1-benzoxaboroles” (Bioorg Med Chem Lett, 2012):

Columns and labels:
Plasmodium falciparum = test: Antimalarial activity against ring stage Plasmodium falciparum 3D7 infected in human erythrocytes after 48 hrs by flow cytometry; assay type: functional, organism-based; settings: 3D7, 48 h
[1] = Growth inhibition of human HeLa cells at 25 uM after 72 hrs by MTT assay; assay type: cell-based; settings: read-out: GI
Outline: (§1)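 Cytotoxicity counter-screen on human Jurkat (T cell) and human HeLa (cervical carcinoma) cell lines. Selected compounds were tested at one fixed concentration each.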

[2] = Growth inhibition of human Jurkat cells at 25 uM after 72 hrs by MTT assay; assay type: cell-based; settings: read-out: GI; outline: as §1

Row | SMILES | IC50 (Plasmodium falciparum) | inhibition at 72 h, 25 µM [1] | inhibition at 72 h, 25 µM [2]
1 | COc1cc(CCC(=O)O)c2c(c1)COB2O | 3.48 µM |  | 
2 | O=C1C(O)=C([C@H]2CC[C@H](c3ccc(Cl)cc3)CC2)C(=O)c2ccccc21 [ATOVAQUONE] | 0.001 µM |  | 
3 | CC(=O)Nc1ccc(CCC(=O)O)c2c1COB2O | > 5 µM |  | 
4 | O=C(O)CCc1cc(F)cc2c1B(O)OC2 | 0.061 µM |  | 
5 | O=C(O)C(F)Cc1cccc2c1B(O)OC2 (stereo not given) | 0.83 µM |  | 
6 | O=C(O)CCc1cc(Cl)cc2c1B(O)OC2 | 1.33 µM |  | 
7 | Cc1ccc(CCC(=O)O)c2c1COB2O | 1.45 µM |  | 
8 | O=P(O)(O)CCc1cccc2c1B(O)OC2 | > 5 µM | 26% | 3%
9 | O=C1NC(=O)C(Cc2cccc3c2B(O)OC3)N1 (stereo not given) | > 5 µM | 67.7% | 14.1%
10 | O=C(O)C1CCc2ccc3c(c2C1)B(O)OC3 (stereo not given) | 1.82 µM |  | 
11 | O=C(O)CCc1c(Cl)ccc2c1B(O)OC2 | 0.75 µM |  | 
